Data on 56 molecules can be found in ChEMBL document CHEMBL1134791, “2- and 3-substituted 1,4-naphthoquinone derivatives as subversive substrates of trypanothione reductase and lipoamide dehydrogenase from Trypanosoma cruzi: synthesis and correlation between redox cycling activities and in vitro cytotoxicity” (J Med Chem, 2001).

One experiment has as its system Leishmania donovani. In words: In vitro antiparasitic activity against Leishmania donovani was tested by sigmoidal regression analysis. Type of experiment: functional. In a few lines:
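Mouse peritoneal macrophages (female CD1, starch-elicited, harvested 24 h) infected with L. donovani amastigotes (strain MHOM/ET/67/L82, hamster spleen) or T. cruzi Y-strain trypomastigotes (5:1, from MDCK overlay). Infected cells exposed to a 3-fold dilution series in quadruplicate for 5 days (L. donovani) or 3 days (T. cruzi). Giemsa-stained slides scored for % macrophages cleared of amastigotes versus untreated cultures. ED50 by sigmoidal regression.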

In experiment [1] the target is Trypanothione reductase (Trypanosoma cruzi) (UniProt P28593). The experiment in a line: Rate of NADPH oxidation by TcTR in presence of 100 uM NQ was determined in comparison to intrinsic oxidase activity. In a few lines:
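Quinone reductase activity of recombinant TcTR measured as NADPH oxidation at 340 nm. Buffer was 20 mM Hepes, 1 mM EDTA, 0.15 M KCl, pH 7.25, with 250 µM NADPH at 25 °C. Rate with naphthoquinone (100 µM for line 8, 25 µM for line 9) divided by intrinsic oxidase rate of enzyme plus NADPH alone. Mean of at least two measurements.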

The target is the same in experiment [2]. The experiment in a line: The second order rate constant of the TcTR (Trypanosoma cruzi trypanothione reductase) catalyzed […]. In a few lines: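 Recombinant TcTR (0.6 U) in 20 mM Hepes, 1 mM EDTA, 0.15 M KCl, pH 7.25 at 22 °C, with 200 µM NADPH and naphthoquinone at five concentrations (0–100 µM) in 1% DMSO. NADPH oxidation at 340 nm; intrinsic oxidase rate not subtracted. Km and Vmax from nonlinear Michaelis–Menten fit; kcat and kcat/Km calculated.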

Molecules are shown by their SMILES. Where only a bound is given, the exact number is not on record here.

Chain of Trypanothione reductase (Trypanosoma cruzi) (P28593 whole entry, looked up): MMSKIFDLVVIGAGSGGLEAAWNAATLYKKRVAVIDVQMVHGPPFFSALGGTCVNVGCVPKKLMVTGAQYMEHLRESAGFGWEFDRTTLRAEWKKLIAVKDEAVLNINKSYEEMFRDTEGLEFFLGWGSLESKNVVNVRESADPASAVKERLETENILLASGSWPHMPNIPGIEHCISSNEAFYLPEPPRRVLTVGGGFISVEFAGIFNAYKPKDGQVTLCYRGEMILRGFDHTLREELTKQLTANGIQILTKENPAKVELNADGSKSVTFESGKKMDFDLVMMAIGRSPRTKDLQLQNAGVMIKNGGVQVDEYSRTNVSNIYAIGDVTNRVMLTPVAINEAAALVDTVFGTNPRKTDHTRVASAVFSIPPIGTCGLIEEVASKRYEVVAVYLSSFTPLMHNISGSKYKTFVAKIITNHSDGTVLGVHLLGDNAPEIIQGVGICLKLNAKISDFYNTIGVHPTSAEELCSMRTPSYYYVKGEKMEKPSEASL

Consider `CC1=C(CCCC(=O)N2CCN(C)CC2)C(=O)c2c(O)cccc2C1=O`, for which the ED50 in the experiment with Leishmania donovani is 82 µM. In addition, in experiment [1], the x fold worked out at 14.
For `CC1=C(NCCCNCCCN)C(=O)c2c(O)cccc2C1=O`, in that order: above 30 µM and 2.
As for `CC1=C(CCCCC(=O)O)C(=O)c2c(O)cccc2C1=O`, the ED50 in the experiment with Leishmania donovani amounted to 56 µM.
As to `CC1=C(NCCCNCCC/N=C2/C(=O)c3ccccc3C(O)=C2C)C(=O)c2ccccc2C1=O`, in experiment [1], the x fold was found to be 4.
With `CC1=C(CCC(=O)NCCCNCCCNC(=O)CCC2=C(C)C(=O)c3cccc(O)c3C2=O)C(=O)c2c(O)cccc2C1=O`, in the experiment on Leishmania donovani, the ED50 is above 49 µM. The k cat/Km in experiment [2] is 4.5 10e4 M-1 s-1.
With `CC1=C(CCCCCNC(=O)OC(C)(C)C)C(=O)c2c(O)cccc2C1=O`, the ED50 in the experiment on Leishmania donovani was 33.8 µM.
Still for that read-out and setting: next, `CC1=C(NCCCNCCCCNCCCN)C(=O)c2c(O)cccc2C1=O`: above 30 µM.
Molecule `CC1=C(CCCC(=O)NCCCN2CCN(CCCNC(=O)CCCC3=C(C)C(=O)c4cccc(O)c4C3=O)CC2)C(=O)c2c(O)cccc2C1=O` displayed an ED50 in the experiment with Leishmania donovani of 38.5 µM. Besides, the k cat/Km in experiment [2] is 3.5 10e4 M-1 s-1.
With `CC1=C(CCCCC(=O)NCCCN2CCN(CCCNC(=O)CCCCC3=C(C)C(=O)c4cccc(O)c4C3=O)CC2)C(=O)c2c(O)cccc2C1=O`, in the experiment with Leishmania donovani, the ED50 turned out to be 29.6 µM.
Still for that read-out and setting: next, `CN1CCN(CCCNC(=O)CCCCC2=C(CCCCC(=O)NCCCN3CCN(C)CC3)C(=O)c3c(O)cccc3C2=O)CC1`: 38.2 µM; `CC1=C(CCCC(=O)N2CCN(C)CC2)C(=O)c2ccccc2C1=O`: 32 µM.
On to `CC1=C(CCCC(=O)NCCCN2CCN(C)CC2)C(=O)c2c(O)cccc2C1=O`, for which the ED50 in the experiment on Leishmania donovani stood at 66 µM. In experiment [1], the x fold worked out at 40.
Take `CC1=C(CCCCNC(=O)OC(C)(C)C)C(=O)c2c(O)cccc2C1=O`: the ED50 in the experiment with Leishmania donovani is 14.2 µM.
Same read-out and setting: in the case of `CC1=C(CCCC(=O)O)C(=O)c2c(O)cccc2C1=O` it was above 109 µM.
Molecule `CC1=C(CCCCC(=O)NCCCN2CCN(CCCNC(=O)CCCCC3=C(C)C(=O)c4ccccc4C3=O)CC2)C(=O)c2ccccc2C1=O` came in with an ED50 in the experiment on Leishmania donovani of 31.3 µM. Moreover, the k cat/Km in experiment [2] is 8.4 10e4 M-1 s-1.
`CN(C)CCCN1CCN(CC2=C(N3CCN(CCCN(C)C)CC3)C(=O)c3ccccc3C2=O)CC1`: in experiment [1], the x fold stood at 3.9.
Turning to `CC1=C(CCCC(=O)NCCCNCCCNC(=O)CCCC2=C(C)C(=O)c3ccccc3C2=O)C(=O)c2ccccc2C1=O`, the ED50 in the experiment on Leishmania donovani was above 49 µM. Also, the k cat/Km in experiment [2] is 1.6 10e4 M-1 s-1.
As for `CC1=C(CCCCNC(=O)OC(C)(C)C)C(=O)c2ccccc2C1=O`, the ED50 in the experiment with Leishmania donovani is 16.5 µM.
Still for that read-out and setting: in the case of `CN1CCN(CCCNC(=O)CCC2=C(CCC(=O)NCCCN3CCN(C)CC3)C(=O)c3c(O)cccc3C2=O)CC1` it was above 50 µM; in that of `CC1=C(CCCCCNC(=O)OC(C)(C)C)C(=O)c2ccccc2C1=O`, 12.5 µM.
Molecule `CN1CCN(CCCNC(=O)CCCC2=C(CCCC(=O)NCCCN3CCN(C)CC3)C(=O)c3c(O)cccc3C2=O)CC1` came in with an ED50 with Leishmania donovani above 59 µM. In experiment [1], the x fold is 45.
On to `CC1=C(O)c2ccccc2C(=O)/C1=N\CCCN1CCN(C)CC1`, for which the x fold in experiment [1] was 2.
Take `CC1=C(CCNC(=O)OC(C)(C)C)C(=O)c2c(O)cccc2C1=O`: in the experiment on Leishmania donovani, the ED50 amounted to 11.8 µM.
For `CC1=C(CCCCC(=O)NCCCNCCCNC(=O)CCCCC2=C(C)C(=O)c3ccccc3C2=O)C(=O)c2ccccc2C1=O`, the ED50 with Leishmania donovani was above 45 µM. In experiment [2], the k cat/Km was 0.8 10e4 M-1 s-1.
For `CC1=C(CCCCC(=O)NCCCCNCCCNC(=O)CCCCC2=C(C)C(=O)c3ccccc3C2=O)C(=O)c2ccccc2C1=O`, in that order: 11.9 µM and 5.8 10e4 M-1 s-1.
`CC1=C(CCCCC(=O)NCCCCNCCCNC(=O)CCCCC2=C(C)C(=O)c3cccc(O)c3C2=O)C(=O)c2c(O)cccc2C1=O` returned an ED50 in the experiment with Leishmania donovani of 7.8 µM. In experiment [2], the k cat/Km was 13 10e4 M-1 s-1.
On the same counts, the results for `CC1=C(CCCC(=O)NCCCCNCCCNC(=O)CCCC2=C(C)C(=O)c3ccccc3C2=O)C(=O)c2ccccc2C1=O` are above 48 µM and 2.3 10e4 M-1 s-1.
In the experiment with Leishmania donovani, `CC1=C(CCCCCC(=O)NCCCN2CCN(CCCNC(=O)CCCCCC3=C(C)C(=O)c4ccccc4C3=O)CC2)C(=O)c2ccccc2C1=O` had an ED50 of 14.3 µM. Besides, the k cat/Km in experiment [2] is 3.3 10e4 M-1 s-1.
In the experiment on Leishmania donovani, `CC1=C(CCCCCC(=O)O)C(=O)c2c(O)cccc2C1=O` returned an ED50 of 28 µM.
With `CC1=C(CCC(=O)N2CCN(C)CC2)C(=O)c2ccccc2C1=O`, in the experiment with Leishmania donovani, the ED50 was 87 µM. The x fold in experiment [1] is 19.
The molecule `CC1=C(CCCCCC(=O)NCCCCNCCCNC(=O)CCCCCC2=C(C)C(=O)c3ccccc3C2=O)C(=O)c2ccccc2C1=O` had an ED50 in the experiment on Leishmania donovani of 5.4 µM. Further, the k cat/Km in experiment [2] is 4.8 10e4 M-1 s-1.
On the same counts, the results for `CC1=C(CCCCCC(=O)NCCCN2CCN(CCCNC(=O)CCCCCC3=C(C)C(=O)c4cccc(O)c4C3=O)CC2)C(=O)c2c(O)cccc2C1=O` are 17.4 µM and 16.8 10e4 M-1 s-1.
`O=C(O)CCCCC1=C(CCCCC(=O)O)C(=O)c2c(O)cccc2C1=O` returned an ED50 in the experiment on Leishmania donovani above 80 µM.
`CC1=C(CCCC(=O)NCCCN2CCN(C)CC2)C(=O)c2ccccc2C1=O` displayed an ED50 with Leishmania donovani above 76 µM. In addition, the x fold in experiment [1] is 11.
`CN1CCN(C(=O)CCC2=C(CCC(=O)N3CCN(C)CC3)C(=O)c3c(O)cccc3C2=O)CC1` registered an ED50 in the experiment on Leishmania donovani above 62 µM.
The same measure, in the same setting: in the case of `O=C(O)CCC1=C(CCC(=O)O)C(=O)c2c(O)cccc2C1=O` it was above 93 µM; in that of `O=C(O)CCCC1=C(CCCC(=O)O)C(=O)c2c(O)cccc2C1=O`, above 87 µM.
As to `CN1CCN(C(=O)CCCC2=C(CCCC(=O)N3CCN(C)CC3)C(=O)c3c(O)cccc3C2=O)CC1`, the ED50 in the experiment on Leishmania donovani was above 48 µM. In addition, the x fold in experiment [1] is 220.
In the case of `CC1=C(CCCCCC(=O)NCCCCNCCCNC(=O)CCCCCC2=C(C)C(=O)c3cccc(O)c3C2=O)C(=O)c2c(O)cccc2C1=O`, in the experiment with Leishmania donovani, the ED50 is 34.8 µM. Moreover, the k cat/Km in experiment [2] is 13.3 10e4 M-1 s-1.
On the same counts, the results for `CC1=C(CCCCCC(=O)NCCCNCCCNC(=O)CCCCCC2=C(C)C(=O)c3cccc(O)c3C2=O)C(=O)c2c(O)cccc2C1=O` are 10.3 µM and 14.5 10e4 M-1 s-1.
For `CC1=C(CCCC(=O)NCCCCNCCCNC(=O)CCCC2=C(C)C(=O)c3cccc(O)c3C2=O)C(=O)c2c(O)cccc2C1=O`, in that order: above 46 µM and 3.6 10e4 M-1 s-1.
In turn, `CC1=C(CCCCC(=O)O)C(=O)c2ccccc2C1=O` displayed an ED50 in the experiment with Leishmania donovani of 39 µM.
As for `CC1=C(CCCCC(=O)NCCCNCCCNC(=O)CCCCC2=C(C)C(=O)c3cccc(O)c3C2=O)C(=O)c2c(O)cccc2C1=O`, the ED50 with Leishmania donovani is 11.1 µM. Besides, in experiment [2], the k cat/Km was 11.4 10e4 M-1 s-1.
For the molecule `CC1=C(CCNC(=O)OC(C)(C)C)C(=O)c2ccccc2C1=O`, in the experiment with Leishmania donovani, the ED50 was found to be 8.8 µM.
On to `CC1=C(CCC(=O)N2CCN(C)CC2)C(=O)c2c(O)cccc2C1=O`, for which, in the experiment with Leishmania donovani, the ED50 is above 88 µM. Besides, the x fold in experiment [1] stood at 38.
The molecule `CC1=C(CCCCCC(=O)O)C(=O)c2ccccc2C1=O` displayed an ED50 in the experiment with Leishmania donovani of 18 µM.
The molecule `CC1=C(CCC(=O)NCCCN2CCN(CCCNC(=O)CCC3=C(C)C(=O)c4cccc(O)c4C3=O)CC2)C(=O)c2c(O)cccc2C1=O` came in with an ED50 in the experiment on Leishmania donovani above 44 µM. Also, the k cat/Km in experiment [2] is 5.1 10e4 M-1 s-1.
For `CC1=C(CCCC(=O)NCCCN2CCN(CCCNC(=O)CCCC3=C(C)C(=O)c4ccccc4C3=O)CC2)C(=O)c2ccccc2C1=O`, in that order: 14.7 µM and 4.2 10e4 M-1 s-1.
In the experiment on Leishmania donovani, `CC1=C(CCC(=O)NCCCCNCCCNC(=O)CCC2=C(C)C(=O)c3ccccc3C2=O)C(=O)c2ccccc2C1=O` came in with an ED50 above 50 µM. In addition, in experiment [2], the k cat/Km is 5.1 10e4 M-1 s-1.
On to `CC1=C(NCCCN2CCN(CCCN)CC2)C(=O)c2c(O)cccc2C1=O`, for which the x fold in experiment [1] was 6.4.
`CC1=C(CCCC(=O)NCCCNCCCNC(=O)CCCC2=C(C)C(=O)c3cccc(O)c3C2=O)C(=O)c2c(O)cccc2C1=O` showed an ED50 in the experiment with Leishmania donovani of 46.7 µM. In experiment [2], the k cat/Km is 6.5 10e4 M-1 s-1.
In turn, `CC1=C(CCC(=O)NCCCCNCCCNC(=O)CCC2=C(C)C(=O)c3cccc(O)c3C2=O)C(=O)c2c(O)cccc2C1=O` returned an ED50 in the experiment with Leishmania donovani above 48 µM. For the same molecule, the k cat/Km in experiment [2] is 7.7 10e4 M-1 s-1.
`CC1=C(NCCCCN)C(=O)c2ccccc2C1=O` showed an ED50 with Leishmania donovani above 12.5 µM.
`CC1=C(CCCCCC(=O)NCCCNCCCNC(=O)CCCCCC2=C(C)C(=O)c3ccccc3C2=O)C(=O)c2ccccc2C1=O`: the ED50 in the experiment on Leishmania donovani is 22.8 µM. In experiment [2], the k cat/Km was 2.3 10e4 M-1 s-1.
As to `O=C(O)CCCCCC1=C(CCCCCC(=O)O)C(=O)c2ccccc2C1=O`, the ED50 in the experiment with Leishmania donovani was above 74 µM.
Consider `CC1=C(CCC(=O)NCCCNCCCNC(=O)CCC2=C(C)C(=O)c3ccccc3C2=O)C(=O)c2ccccc2C1=O`, for which the ED50 with Leishmania donovani is above 51 µM. Besides, the k cat/Km in experiment [2] is 2.3 10e4 M-1 s-1.
